Data published in ChEMBL document CHEMBL4038340, “Development of Novel Peptide-Based Michael Acceptors Targeting Rhodesain and Falcipain-2 for the Treatment of Neglected Tropical Diseases (NTDs)” (J Med Chem, 2017).
Calls of active or inactive are those of the source. The calls are words filed in the database; no cut-off is given here.

Tests used:
[1] = biological target: Rhodesain (Trypanosoma brucei rhodesiense) (UniProt Q95PM0); test: Inhibition of recombinant Trypanosoma brucei rhodesiense rhodesain expressed in Pichia pastoris assessed as second order rate constant using Cbz-Phe-Arg-AMC as substrate after 30 mins by fluorescence assay
How it was run: (§1)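 Recombinant rhodesain with fluorogenic substrate Cbz-Phe-Arg-AMC. Preliminary screen at a fixed inhibitor concentration of 50 µM. Equal volume of DMSO served as negative control and E-64 as irreversible positive control. Active compounds went on to continuous assays at seven concentrations, from minimally to fully inhibitory, giving kinac (min-1), Ki (nM) and k2nd = kinac/Ki (M-1 min-1).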

[2] = biological target: T1, Procathepsin L (Homo sapiens, UniProt P07711); test: Inhibition of human cathepsin L using Cbz-Phe-Arg-AMC as substrate after 10 mins by fluorescence assay
Target sequence in this assay (P07711 whole entry): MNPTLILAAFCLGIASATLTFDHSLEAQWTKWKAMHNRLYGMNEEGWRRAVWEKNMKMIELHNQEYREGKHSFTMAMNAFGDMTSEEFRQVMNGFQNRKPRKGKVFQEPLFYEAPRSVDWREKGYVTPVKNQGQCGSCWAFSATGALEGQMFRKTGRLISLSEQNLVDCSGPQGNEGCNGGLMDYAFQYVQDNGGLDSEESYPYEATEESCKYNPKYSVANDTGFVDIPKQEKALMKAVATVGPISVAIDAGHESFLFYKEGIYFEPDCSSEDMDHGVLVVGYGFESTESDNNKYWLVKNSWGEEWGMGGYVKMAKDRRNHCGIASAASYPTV

[3] = biological target: T1, Procathepsin L; test: Inhibition of human cathepsin L assessed as first order rate constant using Cbz-Phe-Arg-AMC as substrate after 10 mins by fluorescence assay
Target sequence in this assay (P07711 114-333 limits assumed): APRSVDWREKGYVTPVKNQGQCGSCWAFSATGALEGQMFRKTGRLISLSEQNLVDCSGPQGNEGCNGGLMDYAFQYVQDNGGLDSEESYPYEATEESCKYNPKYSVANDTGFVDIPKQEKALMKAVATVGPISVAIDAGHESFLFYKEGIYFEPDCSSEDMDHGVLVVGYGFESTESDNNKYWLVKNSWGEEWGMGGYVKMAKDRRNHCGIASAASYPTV

[4] = system: Trypanosoma brucei brucei; test: Antiparasitic activity against bloodstream form of Trypanosoma brucei brucei 449 after 24 hrs by ATPlite assay; type: functional; conditions: Trypanosoma brucei, 449, 24 h
[5] = biological target: Rhodesain (Trypanosoma brucei rhodesiense) (UniProt Q95PM0); test: Inhibition of recombinant Trypanosoma brucei rhodesiense rhodesain expressed in Pichia pastoris assessed as first order rate constant using Cbz-Phe-Arg-AMC as substrate after 30 mins by fluorescence assay; how it was run: as §1
[6] = system: Trypanosoma brucei brucei; test: Antiparasitic activity against bloodstream form of Trypanosoma brucei brucei 449 after 48 hrs by ATPlite assay; type: functional; conditions: Trypanosoma brucei, 449, 48 h
[7] = Selectivity index, ratio of CC50 for human HeLa cells to EC50 for Trypanosoma brucei brucei 449 for 48 hrs; type: toxicity, cell-based; conditions: read-out: Ratio CC50/EC50
[8] = system: Plasmodium falciparum; test: Antiparasitic activity against Plasmodium falciparum W2 after 48 hrs by YOYO-1 probe-based flow cytometry; type: functional; conditions: W2, 48 h
[9] = biological target: Rhodesain (Trypanosoma brucei rhodesiense, UniProt Q95PM0); test: Inhibition of recombinant Trypanosoma brucei rhodesiense rhodesain expressed in Pichia pastoris using Cbz-Phe-Arg-AMC as substrate after 30 min by fluorescence assay
How it was run: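 Recombinant rhodesain with fluorogenic Cbz-Phe-Arg-AMC substrate. Compounds were first screened at a fixed 50 µM, with DMSO as negative control and an irreversible clan CA cysteine-protease inhibitor as positive control. Continuous assays at seven inhibitor concentrations, from minimally to fully inhibitory, gave kinac (min-1) and Ki, with k2nd = kinac/Ki (M-1 min-1).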

[10] = Cytotoxicity against human HeLa cells assessed as decrease in cell viability after 48 hrs by MTT assay; type: cell-based
[11] = biological target: T2, Falcipain 2 (Plasmodium falciparum, UniProt Q9N6S8); test: Inhibition of recombinant Plasmodium falciparum falcipain-2 expressed in Escherichia coli M15(pREP4) using Cbz-Phe-Arg-AMC as substrate by fluorescence assay
T2 sequence (Q9N6S8 whole entry): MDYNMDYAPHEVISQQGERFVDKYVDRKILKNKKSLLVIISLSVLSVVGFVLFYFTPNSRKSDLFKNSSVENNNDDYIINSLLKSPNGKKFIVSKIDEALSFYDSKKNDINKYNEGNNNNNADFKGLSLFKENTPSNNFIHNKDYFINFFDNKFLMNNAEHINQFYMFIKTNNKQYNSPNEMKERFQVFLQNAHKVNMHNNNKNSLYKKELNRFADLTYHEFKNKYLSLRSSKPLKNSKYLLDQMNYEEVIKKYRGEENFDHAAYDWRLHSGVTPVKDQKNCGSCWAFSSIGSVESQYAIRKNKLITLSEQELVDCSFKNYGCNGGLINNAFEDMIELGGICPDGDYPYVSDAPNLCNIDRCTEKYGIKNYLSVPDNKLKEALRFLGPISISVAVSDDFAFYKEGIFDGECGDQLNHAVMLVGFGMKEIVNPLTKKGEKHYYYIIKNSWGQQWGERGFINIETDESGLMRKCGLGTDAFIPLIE

[12] = biological target: T1, Procathepsin L; test: Inhibition of human cathepsin L assessed as second order rate constant using Cbz-Phe-Arg-AMC as substrate after 10 mins by fluorescence assay
Target sequence in this assay (P07711 114-333 limits assumed): as the sequence (P07711 114-333 limits assumed) above

[13] = system: Trypanosoma brucei brucei; test: Effect on protein bound glutathione level in blood stream of Trypanosoma brucei brucei; type: functional
[14] = system: Trypanosoma brucei brucei; test: Inhibition of trypanothione synthetase in blood stream of Trypanosoma brucei brucei assessed as cellular content of free trypanothione at 3 uM after 24 hrs by HPLC analysis (reference value: 340 uM)
How it was run: (§2)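 Bloodstream-form T. brucei were seeded at 1 x10^5 cells/ml and treated for 24 h, with untreated cells as control. Free thiols (GSH, T(SH)2), and free thiols plus disulfides (GSSG, TS2), were labelled with monobromobimane and quantified by HPLC. Values are mean ± SD of three independent experiments.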

[15] = system: Trypanosoma brucei brucei; test: Effect on glutathione level in blood stream of Trypanosoma brucei brucei at 3 uM after 24 hrs by HPLC analysis; type: functional; how it was run: as §2
[16] = system: Trypanosoma brucei brucei; test: Inhibition of trypanothione synthetase in blood stream of Trypanosoma brucei brucei assessed as cellular content of free trypanothione after 24 hrs by HPLC analysis; how it was run: as §2

Rhodesain (Trypanosoma brucei rhodesiense), sequence (Q95PM0 1-450): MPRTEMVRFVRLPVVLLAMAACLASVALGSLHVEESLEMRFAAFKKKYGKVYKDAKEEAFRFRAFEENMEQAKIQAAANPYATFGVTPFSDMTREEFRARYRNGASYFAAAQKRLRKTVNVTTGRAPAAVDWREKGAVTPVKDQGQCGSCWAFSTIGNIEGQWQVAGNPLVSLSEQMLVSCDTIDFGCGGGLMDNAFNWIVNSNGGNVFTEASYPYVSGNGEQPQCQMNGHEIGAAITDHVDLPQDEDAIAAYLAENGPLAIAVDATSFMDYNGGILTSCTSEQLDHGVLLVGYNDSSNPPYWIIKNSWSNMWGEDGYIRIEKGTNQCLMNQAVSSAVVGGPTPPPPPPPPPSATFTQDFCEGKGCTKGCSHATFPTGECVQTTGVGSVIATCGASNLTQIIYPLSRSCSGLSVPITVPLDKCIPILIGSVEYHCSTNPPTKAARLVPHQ
Rhodesain, sequence (Q95PM0 whole entry): as the sequence (Q95PM0 1-450) above

Row | Compound | K [1] [×10³ /M/min] | Ki [2] [nM] | Kinact [3] [min⁻¹] | EC50 [4] [nM] | Kinact [5] [min⁻¹] | EC50 [6] [nM] | selectivity ratio at 48 h [7] | EC50 [8] [nM] | Ki [9] [nM] | CC50 at 48 h [10] [nM] | IC50 [11] [nM] | K [12] [×10³ /M/min] | Activity [13] | Activity [14] [µM] | Activity [15] | inhibition [16]
1 | CC(=O)/C=C/[C@H](CCc1ccccc1)NC(=O)[C@H](CC(C)C)NC(=O)OCc1ccc([N+](=O)[O-])cc1 | 2970 | 3.5 | 0.0026 | 3230 | 0.0027 | 2480 | 3.3 | 2740 | 0.9 | 8200 | 110 | 739 |  |  |  | 
2 | N#C/C=C/[C@H](CCc1ccccc1)NC(=O)[C@H](Cc1ccccc1)NC(=O)OCc1ccccc1 | 12 | 240 | 0.0022 |  | 0.0005 |  |  | > 10000 | 46 |  | > 50000 | 9.3 |  |  |  | 
3 | CC(C)C[C@H](NC(=O)OCc1ccc([N+](=O)[O-])cc1)C(=O)N[C@H](/C=C/S(=O)(=O)c1ccccc1)CCc1ccccc1 | 304 | 250 | 0.005 |  | 0.0043 |  |  | 2310 | 14 |  | 1320 | 22 |  |  |  | 
4 | CC(C)C[C@H](NC(=O)[C@H]1O[C@@H]1C(=O)O)C(=O)NCCCCN=C(N)N [E-64] | 261 | 30 | 0.0032 |  | 0.009 |  |  |  | 35 |  | 250 | 110 |  |  |  | 
5 | CCN(CC)CCCC(C)Nc1ccnc2cc(Cl)ccc12 (stereo unspecified) [CHLOROQUINE] |  |  |  |  |  |  |  | 57 |  |  |  |  |  |  |  | 
6 | CC(=O)/C=C/[C@H](CCc1ccccc1)NC(=O)[C@H](Cc1ccccc1)NC(=O)OCc1ccccc1 | 67000 | 0.4 | 0.002 | 3180 | 0.00255 | 2970 | 2.6 | 7030 | 0.038 | 7900 | 3010 | 5750 | inactive | 160 | Dose-dependent effect | Dose-dependent effect
7 | CC(=O)/C=C/[C@H](CCc1ccccc1)NC(=O)[C@H](Cc1ccccc1)NC(=O)OCc1ccc([N+](=O)[O-])cc1 | 24400 | 2.2 | 0.0016 | 6050 | 0.0017 | 4980 |  | 7180 | 0.074 |  | 780 | 737 |  |  |  | 
8 | COC(=O)/C=C/[C@H](CCc1ccccc1)NC(=O)[C@H](Cc1ccccc1)NC(=O)OCc1ccc([N+](=O)[O-])cc1 | 347 | 25 | 0.0016 | 97200 | 0.0012 |  |  | > 10000 | 3.6 |  | > 50000 | 64 |  |  |  | 
9 | COC(=O)/C=C/[C@H](CCc1ccccc1)NC(=O)[C@H](CC(C)C)NC(=O)OCc1ccccc1 | 509 | 40 | 0.0032 | 6080 | 0.0038 | 5020 |  | 4400 | 7.5 |  | 9530 | 81 |  |  |  | 
